Measured values from ChEMBL document CHEMBL4038284, “Synthesis of novel quinoline-based 4,5-dihydro-1H-pyrazoles as potential anticancer, antifungal, antibacterial and antiprotozoal agents” (Eur J Med Chem, 2017).
Values after ≈ are worked out from the molar mass of the structure shown.

Key:
Plasmodium falciparum = test: Antiplasmodial activity against chloroquine-sensitive Plasmodium falciparum 3D7 assessed as reduction in parasitic LDH activity after 48 hrs by Malstat reagent based […] method; assay type: functional; details: 3D7, 48 h
How it was run: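 Unsynchronized P. falciparum 3D7 at 0.5% parasitemia and 1% hematocrit in RPMI with 3% Albumax II. Exposed to 100, 25, 6.25 and 1.56 µg/mL for 48 h at 37 °C under 90% N2/5% CO2/5% O2. After three freeze-thaw cycles, LDH measured with Malstat and NBT/PES, 1 h in the dark, read at 650 nm. IC50 by Probit; triplicate, ≥2 experiments.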

Klebsiella pneumoniae [1] = test: Antibacterial activity against carbapenemase positive Klebsiella pneumoniae BAA 1705 after 24 hrs by resazurin dye based microdilution assay; assay type: functional; details: BAA 1705, 24 h
How it was run: (§1)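 MIC taken as the lowest concentration giving visible inhibition and/or by resazurin (1 mg/mL). Gentamicin was the control. Run in duplicate, repeated at least three times.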

Candida albicans [2] = test: Growth inhibition of Candida albicans ATCC 10231 at 125 ug/ml incubated for 48 hrs under dark condition by broth microdilution method relative to control; assay type: functional; details: ATCC 10231, 48 h, read-out: GI
How it was run: (§2)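 CLSI M27-A3 broth microdilution in RPMI-1640, DMSO ≤1%. Inoculum 1-5 × 10^3 CFU/mL. Incubated 48 h at 30 °C, dark. % inhibition = 100 − (OD405 test − sterility control)/(OD405 growth control − sterility control), with growth and sterility control wells. Triplicate.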

Klebsiella pneumoniae [3] = test: Antibacterial activity against ESBL positive Klebsiella pneumoniae ATCC 700603 after 24 hrs by resazurin dye based microdilution assay; assay type: functional; details: Klebsiella pneumoniae, 700603, 24 h; how it was run: as §1
Leishmania panamensis = test: Antileshmanial activity against EpiR/GFP fused Leishmania panamensis MHOM/CO/87/UA140 intracellular amastigotes infected in human […] cells after 72 hrs by flow cytometric method; assay type: functional, cell-based; details: MHOM/CO/87/UA140, 72 h
How it was run: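 PMA-treated U-937 cells (3 × 10^5 cells/mL) infected with stationary-phase GFP L. panamensis promastigotes (15:1), 3 h at 34 °C, then washed. After 24 h, compounds added at 50, 12.5, 3.125 and 0.78 µg/mL for 72 h at 37 °C. EC50 by Probit; triplicate, two experiments.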

Staphylococcus aureus [4] = test: Antibacterial activity against vancomycin-intermediate Staphylococcus aureus after 24 hrs by resazurin dye based microdilution assay; assay type: functional; how it was run: as §1
Candida albicans [5] = test: Antifungal activity against Candida albicans ATCC 10231 incubated for 48 hrs under dark condition by broth microdilution method; assay type: functional; details: ATCC 10231, 48 h
How it was run: (§3)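 CLSI M27-A3 broth microdilution in RPMI-1640, DMSO ≤1%, compounds at 250-0.98 µg/mL final. Inoculum 1-5 × 10^3 CFU/mL. Incubated 48 h at 30 °C in a moist dark chamber, read at OD405. MIC80 and MIC50 taken from % inhibition dose-response curves (mean ± SEM, triplicate). Amphotericin B was the positive control.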

Candida albicans [6] = test: Growth inhibition of Candida albicans ATCC 10231 at 15.62 ug/ml incubated for 48 hrs under dark condition by broth microdilution method relative to control; assay type: functional; details: ATCC 10231, 48 h, read-out: GI; how it was run: as §2
Cryptococcus neoformans [7] = test: Antifungal activity against Cryptococcus neoformans ATCC 32264 incubated for 48 hrs under dark condition by broth microdilution method; assay type: functional; details: ATCC 32264, 48 h; how it was run: as §3
Cryptococcus neoformans [8] = test: Growth inhibition of Cryptococcus neoformans ATCC 32264 at 250 ug/ml incubated for 48 hrs under dark condition by broth microdilution method relative to control; assay type: functional; details: ATCC 32264, 48 h, read-out: GI; how it was run: as §2
Cryptococcus neoformans [9] = test: Growth inhibition of Cryptococcus neoformans ATCC 32264 at 62.5 ug/ml incubated for 48 hrs under dark condition by broth microdilution method relative to control; assay type: functional; details: ATCC 32264, 48 h, read-out: GI; how it was run: as §2
Candida albicans [10] = test: Growth inhibition of Candida albicans ATCC 10231 at 62.5 ug/ml incubated for 48 hrs under dark condition by broth microdilution method relative to control; assay type: functional; details: ATCC 10231, 48 h, read-out: GI; how it was run: as §2
Cryptococcus neoformans [11] = test: Growth inhibition of Cryptococcus neoformans ATCC 32264 at 31.25 ug/ml incubated for 48 hrs under dark condition by broth microdilution method relative to control; assay type: functional; details: ATCC 32264, 48 h, read-out: GI; how it was run: as §2
Neisseria gonorrhoeae = test: Antibacterial activity against beta lactamase positive Neisseria gonorrhoeae ATCC 31426 by oxidase test; assay type: functional
How it was run: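 Agar dilution MIC on GC agar with 1% isovitalex containing increasing compound concentrations. Plates inoculated with about 1×10^4 CFU (5 µL). MIC is the lowest concentration that inhibited growth, with growth confirmed by oxidase test. Run in duplicate, repeated at least three times.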

Staphylococcus aureus [12] = test: Antibacterial activity against methicillin-sensitive Staphylococcus aureus ATCC 25923 after 24 hrs by resazurin dye based microdilution assay; assay type: functional; details: ATCC 25923, 24 h; how it was run: as §1
Trypanosoma cruzi = test: Antitrypanosomal activity against Trypanosoma cruzi Tulahuen intracellular amastigote harboring LacZ infected in human U937 cells after 72 hrs by CPRG/Nonidet reagent based spectrophotometric method; assay type: functional, cell-based; details: U-937, 72 h
How it was run: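 U-937 cells at 2.5 × 10^5 cells/mL in RPMI-1640 with 10% serum and 0.1 µg/mL PMA were infected with β-galactosidase-transfected Tulahuen epimastigotes at 5 parasites per cell. Infected cells were exposed to 50, 12.5, 3.125 and 0.78 µg/mL for 72 h. CPRG (100 uM) and 0.1% Nonidet P-40 were added for 3 h, read at 570 nm. EC50 by Probit. Triplicate, at least two experiments; benznidazole as reference.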

Candida albicans [13] = test: Growth inhibition of Candida albicans ATCC 10231 at 250 ug/ml incubated for 48 hrs under dark condition by broth microdilution method relative to control; assay type: functional; details: ATCC 10231, 48 h, read-out: GI; how it was run: as §2
Candida albicans [14] = test: Growth inhibition of Candida albicans ATCC 10231 at 31.25 ug/ml incubated for 48 hrs under dark condition by broth microdilution method relative to control; assay type: functional; details: ATCC 10231, 48 h, read-out: GI; how it was run: as §2
Cryptococcus neoformans [15] = test: Growth inhibition of Cryptococcus neoformans ATCC 32264 at 15.62 ug/ml incubated for 48 hrs under dark condition by broth microdilution method relative to control; assay type: functional; details: ATCC 32264, 48 h, read-out: GI; how it was run: as §2
Candida albicans [16] = test: Growth inhibition of Candida albicans ATCC 10231 at 3.4 ug/ml incubated for 48 hrs under dark condition by broth microdilution method relative to control; assay type: functional; details: ATCC 10231, 48 h, read-out: GI
Cryptococcus neoformans [17] = test: Growth inhibition of Cryptococcus neoformans ATCC 32264 at 3.4 ug/ml incubated for 48 hrs under dark condition by broth microdilution method relative to control; assay type: functional; details: ATCC 32264, 48 h, read-out: GI
Candida albicans [18] = test: Growth inhibition of Candida albicans ATCC 10231 at 7.8 ug/ml incubated for 48 hrs under dark condition by broth microdilution method relative to control; assay type: functional; details: ATCC 10231, 48 h, read-out: GI; how it was run: as §2
Cryptococcus neoformans [19] = test: Growth inhibition of Cryptococcus neoformans ATCC 32264 at 7.8 ug/ml incubated for 48 hrs under dark condition by broth microdilution method relative to control; assay type: functional; details: ATCC 32264, 48 h, read-out: GI; how it was run: as §2
Cryptococcus neoformans [20] = test: Growth inhibition of Cryptococcus neoformans ATCC 32264 at 125 ug/ml incubated for 48 hrs under dark condition by broth microdilution method relative to control; assay type: functional; details: ATCC 32264, 48 h, read-out: GI; how it was run: as §2
U-937 = test: Cytotoxicity against human U937 cells after 72 hrs by MTT assay; assay type: cell-based; details: u-937, 72 h
How it was run: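 Exponentially growing U-937 at 1 × 10^5 cells/mL in RPMI-1640 with 10% FBS were exposed to 200, 50, 12.5 and 3.125 µg/mL for 72 h at 37 °C, 5% CO2. MTT for 3 h, stopped with isopropanol/SDS, formazan read at 570 nm, blank-corrected. LC50 by Probit from % viability against untreated cells. Triplicate, at least two independent experiments.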

Staphylococcus aureus [21] = test: Antibacterial activity against methicillin-resistant Staphylococcus aureus ATCC 43300 after 24 hrs by resazurin dye based microdilution assay; assay type: functional; details: ATCC 43300, 24 h
How it was run: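 Broth microdilution in Mueller Hinton broth, inoculum 5 × 10^5 – 8 × 10^5. Compound stocks diluted in MHB with 5% DMSO and 0.1% Tween 80. Incubation 24 h at 35-37 °C. MIC is the lowest concentration with visible growth inhibition and/or by resazurin (1 mg/mL) read-out. Gentamicin as control. Run in duplicate, replicated at least three times.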

Pseudomonas aeruginosa = test: Antibacterial activity against Pseudomonas aeruginosa ATCC 27853 after 24 hrs by resazurin dye based microdilution assay; assay type: functional; details: ATCC 27853, 24 h; how it was run: as §1
Escherichia coli = test: Antibacterial activity against Escherichia coli ATCC 25922 after 24 hrs by resazurin dye based microdilution assay; assay type: functional; details: ATCC 25922, 24 h; how it was run: as §1

| SMILES | EC50 (Plasmodium falciparum) [µg/mL] | MIC (Klebsiella pneumoniae [1]) [µg/mL] | inhibition of growth at 125 µg/mL (Candida albicans [2]) [%] | MIC (Klebsiella pneumoniae [3]) [µg/mL] | EC50 (Leishmania panamensis) [µg/mL] | MIC (Staphylococcus aureus [4]) [µg/mL] | MIC50 (Candida albicans [5]) [µg/mL] | MIC80 (Candida albicans [5]) [µg/mL] | inhibition of growth at 15.62 µg/mL (Candida albicans [6]) [%] | MIC50 (Cryptococcus neoformans [7]) [µg/mL] | MIC80 (Cryptococcus neoformans [7]) [µg/mL] | inhibition of growth at 250 µg/mL (Cryptococcus neoformans [8]) [%] | inhibition of growth at 62.5 µg/mL (Cryptococcus neoformans [9]) [%] | inhibition of growth at 62.5 µg/mL (Candida albicans [10]) [%] | inhibition of growth at 31.25 µg/mL (Cryptococcus neoformans [11]) [%] | MIC (Neisseria gonorrhoeae) [µg/mL] | MIC (Staphylococcus aureus [12]) [µg/mL] | EC50 (Trypanosoma cruzi) [µg/mL] | inhibition of growth at 250 µg/mL (Candida albicans [13]) [%] | inhibition of growth at 31.25 µg/mL (Candida albicans [14]) [%] | also measured |
| --- | --- | --- | --- | --- | --- | --- | --- | --- | --- | --- | --- | --- | --- | --- | --- | --- | --- | --- | --- | --- | --- |
| Cc1ccc(C(=O)/C=C/c2cccc(Nc3ccnc4cc(Cl)ccc34)c2)cc1 | 10.3 (≈ 25.7 µM) | > 1000 | 53.1 | > 1000 | 1.2 (≈ 3.01 µM) | > 1000 | 125 (≈ 313 µM) | ≥ 250 | 36.6 | 7.8 (≈ 19.6 µM) | 15.6 (≈ 39.2 µM) | 100 | 100 | 45.4 | 100 | > 1000 | > 1000 | > 1 | 63.6 | 39.6 | inhibition of growth at 15.62 µg/mL (Cryptococcus neoformans [15]): 93.7%; inhibition of growth at 3.4 µg/mL (Candida albicans [16]): 27.2%; inhibition of growth at 3.4 µg/mL (Cryptococcus neoformans [17]): 41.4%; inhibition of growth at 7.8 µg/mL (Candida albicans [18]): 30.6%; inhibition of growth at 7.8 µg/mL (Cryptococcus neoformans [19]): 71.8%; inhibition of growth at 125 µg/mL (Cryptococcus neoformans [20]): 100%; LC50 (U-937): 2 µg/mL (≈ 5.01 µM); MIC (Staphylococcus aureus [21]): > 1000 µg/mL; MIC (Pseudomonas aeruginosa): > 1000 µg/mL; MIC (Escherichia coli): > 1000 µg/mL |
| COc1ccc(C2=NN(C(C)=O)C(c3cccc(Nc4ccnc5cc(Cl)ccc45)c3)C2)cc1 (stereo not given) | 13.8 (≈ 29.3 µM) | > 1000 | 33.4 | > 1000 | 2.98 (≈ 6.33 µM) | > 1000 | ≥ 250 | ≥ 250 | 14.2 | 250 (≈ 531 µM) | ≥ 250 | 72.2 | 22.4 | 20.4 | 20.2 | > 1000 | > 1000 | 3.44 (≈ 7.3 µM) | 37.5 | 16.9 | inhibition of growth at 15.62 µg/mL (Cryptococcus neoformans [15]): 13.9%; inhibition of growth at 3.4 µg/mL (Candida albicans [16]): 6.14%; inhibition of growth at 3.4 µg/mL (Cryptococcus neoformans [17]): 4.82%; inhibition of growth at 7.8 µg/mL (Candida albicans [18]): 7.64%; inhibition of growth at 7.8 µg/mL (Cryptococcus neoformans [19]): 7.99%; inhibition of growth at 125 µg/mL (Cryptococcus neoformans [20]): 45%; LC50 (U-937): 4.9 µg/mL (≈ 10.4 µM); MIC (Staphylococcus aureus [21]): > 1000 µg/mL; MIC (Pseudomonas aeruginosa): > 1000 µg/mL; MIC (Escherichia coli): > 1000 µg/mL |
